The text below walks through data of ChEMBL document CHEMBL1155459, “On-bead screening of a combinatorial fumaric acid derived peptide library yields antiplasmodial cysteine protease inhibitors with unusual peptide sequences” (J Med Chem, 2009).

Test [1] has as its target T1, Cathepsin B (Homo sapiens, UniProt P07858). As to the kind of experiment: Inhibition of human liver cathepsin B at 100 uM.
In test [2] the target is Rhodesain (Trypanosoma brucei rhodesiense) (UniProt Q95PM0). As to the kind of experiment: Inhibition of Trypanosoma brucei rhodesiense recombinant rhodesain at 100 uM. Put shortly:
(§1)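 Single-point screen at 100 μM inhibitor (final). Recombinant enzyme in 50 mM acetate pH 5.5, 5 mM EDTA, 200 mM NaCl, 5 mM DTT, 10% DMSO final; Cbz-Phe-Arg-AMC 40 μM (or Cbz-Leu-Arg-AMC 25 μM) hydrolysis followed by fluorescence (ex 380/em 460 nm). % inhibition = 100(1 − vi/vc) from progress-curve slopes vs DMSO control; at least two independent assays.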

Test [3] relates to Plasmodium falciparum. As to the kind of experiment: Inhibition of Plasmodium falciparum recombinant falcipain-2 expressed in Escherichia coli at 100 uM after 20 min by spectrofluorometry. Put shortly: as §1
In test [4] the target is Rhodesain (Trypanosoma brucei rhodesiense) (UniProt Q95PM0). As to the kind of experiment: Inhibition of Trypanosoma brucei rhodesiense rhodesain after 12 hrs by fluorescence spectroscopy-based on-bead assay. Also noted: concentration or dose not given beside the values. Conditions: concentration not given here; call rule not given here. Put shortly:
(§2)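 Library members on resin (PEGA, theoretical loading 0.40 mmol/g; added as DMSO suspension, 0.64 mM final inhibitor) preincubated with enzyme 12 h, then Cbz-Phe-Arg-AMC 40 μM added; AMC release followed by fluorescence (ex 380/em 460 nm). Kinetics compared with inhibitor-free amino-PEGA resin.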

The target in a further test is Rhodesain (Trypanosoma brucei rhodesiense, UniProt Q95PM0). Nature of the test: Inhibition of Trypanosoma brucei rhodesiense recombinant rhodesain.
Test [5] can be described thus: Inhibition of Plasmodium falciparum falcipain-2 after 12 hrs by fluorescence spectroscopy-based on-bead assay. Also noted: concentration or dose not given beside the values. Conditions: concentration not given here. The essentials:
as §2

The target in test [6] is T1, Cathepsin B. As to the kind of experiment: Inhibition of human liver cathepsin B. Put shortly:
(§3)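 Cathepsin L (bovine spleen) or B (human liver) hydrolysis of Cbz-Phe-Arg-AMC (40 μM) followed by fluorescence for 5-10 min without preincubation at 0.1-80 μM inhibitor, 10% DMSO final.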

Test [7] relates to Plasmodium falciparum. Nature of the test: Antiplasmodial activity against Plasmodium falciparum FCBR by fluorometric method. The class given is functional, organism-based, FCBR/Columbia.
Test [8] is described as follows: Inhibition of Plasmodium falciparum recombinant falcipain-2 expressed in Escherichia coli after 20 min using Cbz-Phe-Arg-AMC as substrate by spectrofluorometry. Conditions: in the assay text read “over 5-10 min” for “after 20 min”. Put shortly:
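Continuous assay without preincubation. Recombinant falcipain-2 in 50 mM acetate pH 5.5, 5 mM EDTA, 200 mM NaCl, 5 mM DTT, 10% DMSO final; Cbz-Phe-Arg-AMC (40 μM, Km 21.5 μM) or Cbz-Leu-Arg-AMC (25 μM, Km 8.4 μM). Fluorescence monitored 5-10 min at 0.1-80 μM inhibitor. Ki from Dixon plot, corrected to zero substrate; at least two independent assays.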

In test [9] the test system is Trypanosoma brucei brucei. As to the kind of experiment: Antitrypanosomal activity against Trypanosoma brucei brucei. The class given is functional, organism-based.
A further test deals with Procathepsin L (Bos taurus, UniProt P25975). Nature of the test: Inhibition of bovine spleen cathepsin L. Put shortly: as §3
The nature of test [10]: Inhibition of Plasmodium falciparum recombinant falcipain-2 expressed in Escherichia coli […] using Cbz-Leu-Arg-AMC as substrate by spectrofluorometry.
Where [11] appears, read: Plasmodium falciparum, FCBR/Columbia, read-out: IC50.

Square brackets hold non-standard residues; d marks the D form. Peptide text beside a SMILES is read from it. * marks the point of attachment. Fumaroyl(GlyGlyPheOH) = O=C(/C=C/C(=O)*)NCC(=O)NCC(=O)N[C@@H](Cc1ccccc1)C(=O)O; Chg = N[C@H](C(=O)O)C1CCCCC1; Dap = NC[C@H](N)C(=O)O

Rhodesain (Trypanosoma brucei rhodesiense), sequence (Q95PM0 1-450): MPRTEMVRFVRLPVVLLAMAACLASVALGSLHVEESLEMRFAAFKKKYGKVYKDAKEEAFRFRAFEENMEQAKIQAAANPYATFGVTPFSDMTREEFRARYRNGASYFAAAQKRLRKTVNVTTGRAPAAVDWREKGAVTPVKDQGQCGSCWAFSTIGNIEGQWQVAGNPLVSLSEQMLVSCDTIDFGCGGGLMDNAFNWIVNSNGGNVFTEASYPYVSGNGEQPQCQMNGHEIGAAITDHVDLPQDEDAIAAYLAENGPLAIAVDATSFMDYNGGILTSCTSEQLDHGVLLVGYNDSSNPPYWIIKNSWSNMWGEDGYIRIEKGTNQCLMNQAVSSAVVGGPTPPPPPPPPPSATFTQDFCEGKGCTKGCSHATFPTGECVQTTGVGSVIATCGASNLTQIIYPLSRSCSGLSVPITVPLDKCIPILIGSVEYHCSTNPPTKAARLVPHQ
Rhodesain, sequence (Q95PM0 whole entry): as the sequence (Q95PM0 1-450) above
Procathepsin L, sequence (P25975 whole entry): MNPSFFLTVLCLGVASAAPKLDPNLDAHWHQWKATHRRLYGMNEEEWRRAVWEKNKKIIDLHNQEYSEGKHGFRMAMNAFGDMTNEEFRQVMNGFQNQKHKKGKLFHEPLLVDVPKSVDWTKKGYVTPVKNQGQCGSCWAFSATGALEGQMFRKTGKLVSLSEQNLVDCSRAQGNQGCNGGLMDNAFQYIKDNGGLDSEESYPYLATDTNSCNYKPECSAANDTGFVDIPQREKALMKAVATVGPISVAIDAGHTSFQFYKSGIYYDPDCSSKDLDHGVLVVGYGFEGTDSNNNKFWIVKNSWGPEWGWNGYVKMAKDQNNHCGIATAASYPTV

Turning to `CC(=O)NC[C@H](NC(=O)/C=C/C(=O)NCC(=O)NCC(=O)N[C@@H](Cc1ccccc1)C(=O)O)C(=O)N[C@H](C(=O)N[C@@H](C)C(=O)N[C@H](C(N)=O)C(C)C)C1CCCCC1` ({Fumaroyl(GlyGlyPheOH)}-[Dap](Ac)[Chg]AV-NH2), the inhibition (commonly the relative decrease from the control value, in per cent) on Cathepsin B [1] is 83%; in test [2], 95%; in the test with Plasmodium falciparum [3] it was 83%; in test [4], 25%; in test [5], 23%. For the same compound, the Ki – broadly, the dissociation constant of the complex between target and ligand, obtained from inhibition or displacement – was 0.3 µM on Rhodesain, 12.4 µM on Cathepsin B [6] and 7 µM in test [8]. The concentration for half-maximal inhibition (IC50) (usually the concentration that inhibits the measured activity by half) in the test on Plasmodium falciparum [7] (setting [11]) is 22 µM; in test [9], “Not Active”.
For the compound `CC(C)C[C@H](NC(=O)[C@H](Cc1ccccc1)NC(=O)/C=C/C(=O)NCC(=O)NCC(=O)N[C@@H](Cc1ccccc1)C(=O)O)C(=O)N[C@@H](CC(C)C)C(=O)N[C@H](C(N)=O)C(C)C` (HELM PEPTIDE1{[O=C(/C=C/C(=O)[*:2])NCC(=O)NCC(=O)N[C@@H](Cc1ccccc1)C(=O)O].F.L.L.V.[am]}$$$$V2.0), the inhibition at Cathepsin B [1] was 73%; in test [2] it was 68%; in the test with Plasmodium falciparum [3], 100%; in test [4], 69%; in test [5] it was 69%. The inhibitory constant (Ki) was found to be 34.8 µM on Procathepsin L, 0.2 µM on Rhodesain, 22.9 µM on Cathepsin B [6] and 0.8 µM in test [8]. The IC50 result with Plasmodium falciparum [7] is given as “Not Active”.
Regarding `CC(C)[C@H](NC(=O)[C@@H](NC(=O)[C@@H](NC(=O)[C@H](CCC(N)=O)NC(=O)/C=C/C(=O)NCC(=O)NCC(=O)N[C@@H](Cc1ccccc1)C(=O)O)C1CCCCC1)C(C)C)C(N)=O` (HELM PEPTIDE1{[O=C(/C=C/C(=O)[*:2])NCC(=O)NCC(=O)N[C@@H](Cc1ccccc1)C(=O)O].Q.[O=C([C@@H](N[*:1])C1CCCCC1)[*:2]].V.V.[am]}$$$$V2.0), the inhibition on Cathepsin B [1] came to 81%; in test [2], 99%; in the test with Plasmodium falciparum [3], 83%; in [4], 53%; in test [5] it was 51%. Besides, the figures for the Ki (at Rhodesain; in [8]) were 0.08 µM and 1.5 µM, respectively. Besides, the IC50 in the test on Plasmodium falciparum [7] (setting [11]) was 27 µM; in test [9], “Not Active”.
Regarding `CC(C)C[C@H](NC(=O)[C@H](C)NC(=O)/C=C/C(=O)N[C@@H](C)C(=O)NCC(=O)N[C@@H](Cc1ccccc1)C(=O)O)C(=O)N[C@@H](CC(C)C)C(=O)N[C@H](C(N)=O)C(C)C` (HELM PEPTIDE1{[C[C@H](NC(=O)/C=C/C(=O)[*:2])C(=O)NCC(=O)N[C@@H](Cc1ccccc1)C(=O)O].A.L.L.V.[am]}$$$$V2.0), the Ki came to 9.5 µM in test [10], 33.6 µM on Procathepsin L and 1.3 µM on Rhodesain. The inhibition stood at 45% at Cathepsin B [1]; 96% in test [2]; 86% in the test with Plasmodium falciparum [3]; 67% in test [4]; 58% in test [5].
For the compound `CC(C)[C@H](NC(=O)[C@H](C)NC(=O)[C@@H](NC(=O)[C@H](CC(N)=O)NC(=O)/C=C/C(=O)NCC(=O)NCC(=O)N[C@@H](Cc1ccccc1)C(=O)O)C1CCCCC1)C(N)=O` (HELM PEPTIDE1{[O=C(/C=C/C(=O)[*:2])NCC(=O)NCC(=O)N[C@@H](Cc1ccccc1)C(=O)O].N.[O=C([C@@H](N[*:1])C1CCCCC1)[*:2]].A.V.[am]}$$$$V2.0), the inhibition worked out at 78% against Cathepsin B [1]; 98% in [2]; 79% with Plasmodium falciparum [3]; 26% in test [4]; 73% in test [5]. For the same compound, the figures for the Ki (on Rhodesain; on Cathepsin B [6]; in [8]) were 0.4 µM, 22.2 µM and 12.2 µM, respectively. In the test with Plasmodium falciparum [7] (setting [11]), the IC50 stood at 75 µM.
